According to ChEMBL document CHEMBL4308880, “Novel monoamine oxidase inhibitors based on the privileged 2-imidazoline molecular framework” (Bioorg Med Chem Lett, 2019):

Tests used:
[1] = molecular target: T1, Amine oxidase [flavin-containing] B (Homo sapiens, UniProt P27338); assay: Inhibition of recombinant human MAOB expressed in insect cell microsomes using kynuramine as substrate preincubated with substrate for 30 mins followed by enzyme addition and measured after 20 mins by fluorescence spectrophotometry
T1 sequence (P27338 whole entry): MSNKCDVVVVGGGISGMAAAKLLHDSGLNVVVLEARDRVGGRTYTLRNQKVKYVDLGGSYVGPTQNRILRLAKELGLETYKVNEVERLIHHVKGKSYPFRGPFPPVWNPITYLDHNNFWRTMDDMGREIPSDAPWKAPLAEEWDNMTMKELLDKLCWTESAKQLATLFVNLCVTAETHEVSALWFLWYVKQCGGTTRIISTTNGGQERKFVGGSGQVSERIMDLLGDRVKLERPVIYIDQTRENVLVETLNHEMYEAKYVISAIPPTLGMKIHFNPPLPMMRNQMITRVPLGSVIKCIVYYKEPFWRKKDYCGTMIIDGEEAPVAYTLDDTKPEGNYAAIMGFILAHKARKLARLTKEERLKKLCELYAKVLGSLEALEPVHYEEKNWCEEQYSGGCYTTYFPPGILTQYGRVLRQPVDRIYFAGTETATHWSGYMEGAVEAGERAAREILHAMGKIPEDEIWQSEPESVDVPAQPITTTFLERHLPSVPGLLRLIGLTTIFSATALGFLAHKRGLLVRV
Method in brief: (§1)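 Recombinant human enzyme; kynuramine as substrate for both isoforms. 4-Hydroxyquinoline product read by fluorescence spectrophotometry after alkalization. Rates measured without and with inhibitor at 0.0003–100 µM. IC50 estimated from sigmoidal plots of rate versus log inhibitor concentration. Reported as mean ± standard deviation of triplicate experiments.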

[2] = molecular target: T2, Amine oxidase [flavin-containing] A (Homo sapiens, UniProt P21397); assay: Inhibition of recombinant human MAOA expressed in insect cell microsomes using kynuramine as substrate preincubated with substrate for 30 mins followed by enzyme addition and measured after 20 mins by fluorescence spectrophotometry; method in brief: as §1
T2 sequence (P21397 whole entry): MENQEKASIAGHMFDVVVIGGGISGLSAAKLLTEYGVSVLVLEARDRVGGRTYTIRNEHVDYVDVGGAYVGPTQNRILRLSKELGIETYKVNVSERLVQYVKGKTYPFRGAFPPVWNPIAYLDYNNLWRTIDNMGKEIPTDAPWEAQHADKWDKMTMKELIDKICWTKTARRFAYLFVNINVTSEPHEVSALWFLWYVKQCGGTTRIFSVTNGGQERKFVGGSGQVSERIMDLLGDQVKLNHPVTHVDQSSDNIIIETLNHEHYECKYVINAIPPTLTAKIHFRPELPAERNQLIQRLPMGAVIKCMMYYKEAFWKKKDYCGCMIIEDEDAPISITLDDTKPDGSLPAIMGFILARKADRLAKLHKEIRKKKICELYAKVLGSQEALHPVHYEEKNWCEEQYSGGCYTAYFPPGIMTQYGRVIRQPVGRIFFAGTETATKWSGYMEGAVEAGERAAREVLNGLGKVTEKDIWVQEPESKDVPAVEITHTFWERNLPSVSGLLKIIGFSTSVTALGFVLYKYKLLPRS

[3] = species on record: Homo sapiens; assay: Selectivity index, ratio of IC50 for recombinant human MAOA expressed in insect cell microsomes to IC50 for recombinant human MAOB expressed in insect cell microsomes
[4] = molecular target: T2, Amine oxidase [flavin-containing] A; assay: Competitive inhibition of human MAOA using p-trifluoromethyl benzylamine as substrate preincubated with substrate for 5 mins followed by enzyme addition by fluorimetric horseradish peroxidase-Amplex Red-coupled assay
[5] = molecular target: T1, Amine oxidase [flavin-containing] B; assay: Reversible inhibition of recombinant human MAO-B expressed in insect cell microsomes assessed as residual activity using kynuramine as substrate at 4 times IC50 concentration preincubated for 15 mins with subsequent dialysis for 24 hrs followed by substrate addition measured after 20 mins by fluorescence spectroscopy relative to control
Method in brief: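 Enzyme preincubated 15 min with inhibitor at 4 × IC50, then dialyzed 24 h. Samples then diluted twofold to 2 × IC50. Kynuramine added and reactions run 20 min. 4-Hydroxyquinoline quantified by fluorescence spectrophotometry. Controls: dialysis with no inhibitor (set as 100%) and dialysis with the irreversible inhibitor (R)-deprenyl.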

[6] = molecular target: T1, Amine oxidase [flavin-containing] B; assay: Competitive inhibition of human MAOB expressed in insect cell microsomes using varying levels of kynuramine as substrate measured after 20 mins by Lineweaver-burk plot analysis
Method in brief: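 Activity recorded at 8 kynuramine concentrations (15–250 µM). Runs done without inhibitor and with five inhibitor levels (¼, ½, ¾, 1 and 1¼ × IC50). Mode of inhibition assigned from Lineweaver-Burk plots.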

[7] = molecular target: T1, Amine oxidase [flavin-containing] B; assay: Inhibition of recombinant human MAO-B expressed in insect cell microsomes assessed as residual activity using kynuramine as substrate at 4 times IC50 concentration preincubated for 15 mins measured after 20 mins by fluorescence spectroscopy relative to control
Method in brief: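 Enzyme mixed with inhibitor at 4 × IC50 and incubated 15 min, with no dialysis. Residual activity read with kynuramine by 4-hydroxyquinoline fluorescence and expressed against the dialyzed no-inhibitor control.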

| IC50 [1] [µM] | IC50 [2] [µM] | Ratio IC50 [3] | Ki [4] [µM] | Activity [5] [%] | Ki [6] [µM] | Activity [7] [%] | SMILES |
| --- | --- | --- | --- | --- | --- | --- | --- |
| 0.89 | 1.57 | 1.7 | – | – | – | – | c1csc(-c2noc(-c3ccc(C4=NCCN4)cc3)n2)c1 |
| 0.03 | 17.1 | 570 | – | – | – | – | Clc1ccccc1-c1noc(-c2ccc(C3=NCCN3)cc2)n1 |
| > 100 | > 100 | – | – | – | – | – | CCOc1ccc(-c2n[nH]cc2C2=NCCN2)cc1 |
| 1.37 | 2.77 | 2 | – | – | – | – | c1ccc(Oc2ccc(-c3noc(-c4ccc(C5=NCCN5)cc4)n3)cc2)cc1 |
| 23.9 | 62.2 | 2.6 | – | – | – | – | Cc1nn(Cc2nc(-c3cccc(C4=NCCN4)c3)no2)c(=O)c2ccccc12 |
| 0.03 | 1.39 | 46 | – | – | – | – | Clc1cccc(-c2nc(-c3cccc(C4=NCCN4)c3)no2)c1 |
| > 100 | > 100 | – | – | – | – | – | Cn1ncc2c(c1=O)Oc1ccccc1C1=NCCN12 |
| 18.4 | > 100 | > 5.4 | – | – | – | – | c1ccc(-n2cc(C3=NCCN3)c(-c3cccs3)n2)cc1 |
| 2.28 | 12.4 | 5.4 | – | – | – | – | Cn1ccnc1SCc1ccc(-c2noc(-c3ccc(C4=NCCN4)cc3)n2)cc1 |
| 9.98 | > 100 | > 10 | – | – | – | – | c1ccc(OCc2noc(-c3ccc(C4=NCCN4)cc3)n2)cc1 |
| 1.06 | 88.3 | 83 | – | – | – | – | c1cc(C2=NCCN2)cc(-c2noc(-c3cccs3)n2)c1 |
| 9.02 | 24.6 | 2.7 | – | – | – | – | c1ncn(Cc2ccc(-c3noc(-c4ccc(C5=NCCN5)cc4)n3)cc2)n1 |
| 0.16 | 14.7 | 91 | – | – | – | – | CC1CN=C(c2ccc(-c3noc(-c4ccc(Cl)c(Cl)c4)n3)cc2)N1 (centres undefined) |
| 0.608 | > 100 | > 164 | – | – | – | – | O=c1ccc(-c2ccccc2)nn1Cc1noc(-c2ccc(C3=NCCN3)cc2)n1 |
| 0.012 | 1.11 | 92 | – | – | – | – | Clc1ccc(-c2noc(-c3ccc(C4=NCCN4)cc3)n2)cc1Cl |
| 47.6 | > 100 | > 2.1 | – | – | – | – | c1ccc(-c2ccc(-c3noc(-c4ccc(C5=NCCN5)cc4)n3)cc2)cc1 |
| 41.8 | > 100 | > 2.4 | – | – | – | – | N#Cc1ccc(C2=NCCN2c2ccc(C(F)(F)F)cn2)cc1 |

| IC50 [1] [µM] | IC50 [2] [µM] | Ratio IC50 [3] | Ki [4] [µM] | Activity [5] [%] | Ki [6] [µM] | Activity [7] [%] | SMILES |
| --- | --- | --- | --- | --- | --- | --- | --- |
| 4.28 | 7.37 | 1.7 | – | – | – | – | c1cc(-c2noc(C3CC3)n2)ccc1C1=NCCN1 |
| 0.216 | 12 | 55 | – | – | – | – | COc1cccc(-c2noc(-c3ccc(C4=NCCN4)cc3)n2)c1 |
| 0.23 | 22.5 | 97 | – | – | – | – | CC(C)c1noc(-c2ccc(C3=NCCN3)cc2)n1 |
| > 100 | 32 | < 0.32 | – | – | – | – | FC(F)(F)c1cnc2c(c1)Oc1ccccc1C1=NCCN12 |
| 3.64 | 55.5 | 15 | – | – | – | – | Cc1ccc(Cc2noc(-c3ccc(C4=NCCN4)cc3)n2)cc1 |
| > 100 | > 100 | – | – | – | – | – | COc1ccc(C2=NCCN2)cc1Cn1ccnc1C |
| 1.87 | 147 | 78 | – | – | – | – | N#Cc1cccc(C2=NCCN2)c1 |
| 39.7 | 41.1 | 1 | – | – | – | – | Cc1nc(-c2ccc(C3=NCCN3)cc2)no1 |
| – | – | – | 17 | – | – | – | c1ccc2oc(C3=NCCN3)cc2c1 |
| 0.756 | > 100 | > 132 | – | – | – | – | COc1ccc(-c2noc(-c3ccc(C4=NCCN4)cc3)n2)cc1OC |
| 0.064 | 5.47 | 85 | – | – | – | – | Clc1cccc(-c2noc(-c3ccc(C4=NCCN4)cc3)n2)c1 |
| 0.411 | 0.751 | 1.8 | – | – | – | – | CC(C)(C)c1ccc(-c2noc(-c3ccc(C4=NCCN4)cc3)n2)cc1 |
| 0.071 | 2.31 | 32 | – | 66 | 0.038 | 36 | Cc1ccc(-c2nc(-c3ccc(C4=NCCN4)cc3)no2)cc1 |
| > 100 | > 100 | – | – | – | – | – | c1ccc2c(c1)Oc1nccnc1N1CCN=C21 |
| 17.2 | > 100 | > 5.8 | – | – | – | – | N#Cc1ccc(C2=NCCN2c2cnccn2)cc1 |
| 0.3 | 24.7 | 82 | – | – | – | – | Cc1ccc(-c2noc(-c3ccc(C4=NCC(C)N4)cc3)n2)s1 (centres undefined) |
| 1.26 | > 100 | > 79 | – | – | – | – | O=c1c2ccccc2cnn1Cc1noc(-c2ccc(C3=NCCN3)cc2)n1 |
